Converted amounts (≈) assume the structure as drawn. The source made the active and inactive calls. No cut-off for these calls is given here.
Tests used:
Leishmania amazonensis [1] = assay: Antileishmanial activity against GFP expressing Leishmania amazonensis WHOM/BR/75/Josefa promastigote forms after 72 hrs by fluorescence assay; type: functional, organism-based
Summary of the method: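 GFP-transfected L. amazonensis WHOM/BR/75/Josefa promastigotes grown at 26 °C in M199 with penicillin, streptomycin, 10% heat-inactivated fetal calf serum and 2% human urine, kept under geneticin selection. Compounds dissolved in DMSO (final ≤1%), medium with 5% HIFCS, 72 h at 27 °C. Fluorescence read at 435/538 nm; triplicates, percent inhibition versus medium-only control.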

Peritoneal macrophage [2] = assay: (§1) Cytotoxicity against BALB/c mouse peritoneal macrophages assessed as increase in LDH release; type: cell-based; settings: peritoneal macrophage
Summary of the method: (§2)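 LDH released into the medium from macrophages was read at 340 nm. Cells in 2% Triton X-100 gave maximum release and cells in medium gave minimum release. Release was expressed as percent of the positive control, and the 50% value was obtained by linear regression.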

Peritoneal macrophage [3] = assay: Cytotoxicity against BALB/c mouse peritoneal macrophages at 1 to 100 umol/L after 48 hrs by optical microscopy; type: cell-based
Leishmania amazonensis [4] = assay: Antileishmanial activity against Leishmania amazonensis WHOM/BR/75/Josefa amastigote forms infected in BALB/c mouse peritoneal macrophages after 72 hrs by hematological staining-based microscopic analysis; type: functional, organism-based
Summary of the method: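 Peritoneal macrophages from BALB/c mice collected in ice-cold DMEM, plated at 2 × 10⁶/mL in chamber slides, 1 h at 37 °C and 4% CO₂, non-adherent cells washed off. Infected with stationary-phase promastigotes at 5:1 parasite/macrophage, free parasites washed off after 4 h. Treated, then stained with a hematological dye and amastigotes counted by optical microscopy; triplicate means.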

[5] = Selectivity index, ratio of LD50 for BALB/c mouse peritoneal macrophages to IC50 for antileishmanial activity against Leishmania amazonensis WHOM/BR/75/Josefa amastigote forms; type: toxicity; settings: for selectivity ratio: BALB/c, peritoneal macrophages, read-out: Selectivity Index
[6] = as §1; type: cell-based, Peritoneal macrophage; settings: BALB/c, peritoneal macrophages, read-out: LD50 (the source's name); summary of the method: as §2
Peritoneal macrophage [7] = assay: Induction of nitric oxide production in BALB/c mouse peritoneal macrophages; type: functional, cell-based
Leishmania amazonensis [8] = assay: Antileishmanial activity against Leishmania amazonensis WHOM/BR/75/Josefa amastigote forms infected in BALB/c mouse peritoneal macrophages after 48 hrs by optical microscopy; type: functional, organism-based
Summary of the method: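 BALB/c mouse peritoneal macrophages collected in ice-cold DMEM, plated at 2 × 10⁶/mL, and held 1 h at 37 °C with 4% CO₂. Non-adherent cells were washed off with PBS. Stationary-phase promastigotes were added at a 5:1 parasite:macrophage ratio at 35 °C with 5% CO₂, and free parasites were washed off after 4 h. After 48 h of treatment, slides were stained with a hematological dye and parasites were counted by optical microscopy.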

Leishmania amazonensis [9] = assay: Antileishmanial activity against Leishmania amazonensis MHOM/BR/75/Josefa promastigote forms by trypan blue assay; type: functional, organism-based
[10] = Leishmania amazonensis, WHOM/BR/75/Josefa, 72 h, read-out: IC50

Molecule	IC50 (Leishmania amazonensis [1])	also measured
C=CCc1ccc(OCCCc2cn(Cc3ccc(Br)cc3)nn2)c(OC)c1	287 µM	
C=CCc1ccc(OCc2cn(Cc3cc(Cl)ccc3Cl)nn2)c(OC)c1	49.2 µM	
C=CCc1ccc(OCCCc2cn(Cc3ccc(F)cc3)nn2)c(OC)c1	32.2 µM	
C=CCc1ccc(OCc2cn(Cc3ccc(F)cc3)nn2)c(OC)c1	59.4 µM	
C=CCc1ccc(OCCCc2cn(Cc3ccc(OC)cc3)nn2)c(OC)c1	120 µM	
MEGLUMINE ANTIMONATE [listing 1 of 2 here]		LD50 (Peritoneal macrophage [2]): 75.5 µg/mL; Activity (Peritoneal macrophage [3]): Non-Toxic; IC50 (Leishmania amazonensis [4]): 45.5 µg/mL; Selectivity Index [5]: 1.6
C=CCc1ccc(OCCCc2cn(Cc3ccc([N+](=O)[O-])cc3)nn2)c(OC)c1	173 µM	
C=CCc1ccc(OCc2cn(Cc3ccc(F)c(F)c3)nn2)c(OC)c1	969 µM	
C=CCc1ccc(OCc2cn(Cc3ccccc3)nn2)c(OC)c1	30.2 µM	
C=CCc1ccc(OCc2cn(Cc3ccc(C(F)(F)F)cc3)nn2)c(OC)c1	2010 µM	
C=CCc1ccc(OCCCc2cn(Cc3ccc(C(F)(F)F)cc3)nn2)c(OC)c1	295 µM	
C=CCc1ccc(OCCCc2cn(Cc3ccccc3Br)nn2)c(OC)c1	913 µM	
C=CCc1ccc(OCCCc2cn(Cc3ccc(Cl)cc3)nn2)c(OC)c1	817 µM	
C=CCc1ccc(OCCCc2cn(Cc3ccc(OC(F)(F)F)cc3)nn2)c(OC)c1	146 µM	
C=CCc1ccc(OCc2cn(Cc3ccc(Br)cc3)nn2)c(OC)c1	993 µM	
C=CCc1ccc(OCCCc2cn(Cc3ccccc3)nn2)c(OC)c1	37.9 µM	

Molecule	IC50 (Leishmania amazonensis [1])	also measured
C=CCc1ccc(OCCCc2cn(Cc3cccc(Br)c3)nn2)c(OC)c1	980 µM	
C=CCc1ccc(OCc2cn(Cc3cccc(Br)c3)nn2)c(OC)c1	156 µM	
C=CCc1ccc(OCc2cn(Cc3ccccc3Br)nn2)c(OC)c1	160 µM	
C=CCc1ccc(OCc2cn(Cc3ccc(OC(F)(F)F)cc3)nn2)c(OC)c1	322 µM	
C=CCc1ccc(OCc2cn(Cc3ccc(C)cc3)nn2)c(OC)c1	106 µM	
C=CCc1ccc(OCCCc2cn(Cc3ccc(C)cc3)nn2)c(OC)c1	7.4 µM	CC50 [6]: 212 µM; Activity (Peritoneal macrophage [7]): inactive; Activity (Peritoneal macrophage [3]): Non-Toxic; IC50 (Leishmania amazonensis [4]; [10]): 1.6 µM; Activity (Leishmania amazonensis [8]): Active; selectivity ratio [5]: 132
C=CCc1ccc(OCc2cn(Cc3ccc(OC)cc3)nn2)c(OC)c1	425 µM	
C=CCc1ccc(OCc2cn(Cc3ccc([N+](=O)[O-])cc3)nn2)c(OC)c1	130 µM	
C[C@@H]1[C@H](O)[C@@H](C)/C=C/C=C/C=C/C=C/C=C/C=C/C=C/[C@H](O[C@@H]2O[C@H](C)[C@@H](O)[C@H](N)[C@@H]2O)C[C@@H]2O[C@](O)(C[C@@H](O)C[C@@H](O)[C@H](O)CC[C@@H](O)C[C@@H](O)CC(=O)O[C@H]1C)C[C@H](O)[C@H]2C(=O)O [AMPHOTERICIN B]	0.4 µM	
N=C(N)c1ccc(OCCCCCOc2ccc(C(=N)N)cc2)cc1 [PENTAMIDINE]	4.2 µM	CC50 [6]: 8.5 µM; IC50 (Leishmania amazonensis [4]; [10]): 1.8 µM; selectivity ratio [5]: 4.7
C=CCc1ccc(OCCCc2cn(Cc3ccc(F)c(F)c3)nn2)c(OC)c1	178 µM	
C=CCc1ccc(O)c(OC)c1 [EUGENOL]		IC50 (Leishmania amazonensis [9]): 80 µg/mL (≈ 487 µM)
C=CCc1ccc(OCCCc2cn(Cc3ccc(I)cc3)nn2)c(OC)c1	279 µM	
C=CCc1ccc(OCc2cn(Cc3ccc(Cl)cc3)nn2)c(OC)c1	1780 µM	
MEGLUMINE ANTIMONATE [listing 2 of 2 here]		Activity (Leishmania amazonensis [8]): Active
C=CCc1ccc(OCc2cn(Cc3ccc(I)cc3)nn2)c(OC)c1	2010 µM	

— ChEMBL document CHEMBL4145511, “Synthesis and leishmanicidal activity of eugenol derivatives bearing 1,2,3-triazole functionalities” (Eur J Med Chem, 2018)
